# Columns and labels:
# Streptococcus pneumoniae [1] = assay: Antimicrobial activity against drug-susceptible Streptococcus pneumoniae DP1 Type1 after 20 hrs by agar dilution method; assay type: functional
# Summary of the method: (§1)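 Streptococci, H. influenzae and M. catarrhalis were precultured on blood agar plates. Suspensions of about 10⁶ CFU/ml were inoculated onto sensitivity disk agar supplemented with 5% horse blood and incubated at 37 °C for 20 h. MIC was read as the lowest drug concentration with no visible growth.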
# Haemophilus influenzae [2] = assay: Antimicrobial activity against drug-susceptible Haemophilus influenzae 2 after 20 hrs by agar dilution method; assay type: functional; summary of the method: as §1
# Haemophilus influenzae [3] = assay: Antimicrobial activity against drug-susceptible Haemophilus influenzae 4 after 20 hrs by agar dilution method; assay type: functional; summary of the method: as §1
# Staphylococcus aureus [4] = assay: Antimicrobial activity against drug-susceptible Staphylococcus aureus 2 after 20 hrs by agar dilution method; assay type: functional
# Summary of the method: (§2)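 Agar dilution MIC. S. aureus seed culture was grown in sensitivity test broth. Cell suspension (about 10⁶ CFU/ml) was inoculated onto sensitivity disk agar with 5% horse blood and incubated at 37 °C for 20 h. MIC was the lowest drug concentration that prevented visible growth.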
# Streptococcus pyogenes [5] = assay: Antimicrobial activity against drug-susceptible Streptococcus pyogenes 1 after 20 hrs by agar dilution method; assay type: functional; summary of the method: as §1
# Streptococcus pneumoniae [6] = assay: Antimicrobial activity against drug-susceptible Streptococcus pneumoniae 2 after 20 hrs by agar dilution method; assay type: functional; summary of the method: as §1
# Staphylococcus aureus [7] = assay: Antimicrobial activity against Staphylococcus aureus 6 expressing inducible ermC after 20 hrs by agar dilution method
# Haemophilus influenzae [8] = assay: Antimicrobial activity against drug-susceptible Haemophilus influenzae 1 after 20 hrs by agar dilution method; assay type: functional; summary of the method: as §1
# Staphylococcus aureus [9] = assay: Antimicrobial activity against drug-susceptible Staphylococcus aureus 209P JC-1 after 20 hrs by agar dilution method; assay type: functional; summary of the method: as §2
# Staphylococcus aureus [10] = assay: Antimicrobial activity against Staphylococcus aureus 5 expressing inducible ermB after 20 hrs by agar dilution method; assay type: functional; summary of the method: as §2
# Streptococcus pyogenes [11] = assay: Antimicrobial activity against Streptococcus pyogenes 3 expressing mefA after 20 hrs by agar dilution method; assay type: functional; summary of the method: as §1
# Streptococcus pneumoniae [12] = assay: Antimicrobial activity against Streptococcus pneumoniae 9 expressing mefA after 20 hrs by agar dilution method; assay type: functional; summary of the method: as §1
# Moraxella catarrhalis [13] = assay: Antimicrobial activity against drug-susceptible Moraxella catarrhalis 2 after 20 hrs by agar dilution method; assay type: functional; summary of the method: as §1
# Moraxella catarrhalis [14] = assay: Antimicrobial activity against drug-susceptible Moraxella catarrhalis 1 after 20 hrs by agar dilution method; assay type: functional; summary of the method: as §1
# Staphylococcus aureus [15] = assay: Antimicrobial activity against drug-susceptible Staphylococcus aureus 3 after 20 hrs by agar dilution method; assay type: functional; summary of the method: as §2
# Streptococcus pneumoniae [16] = assay: Antimicrobial activity against Streptococcus pneumoniae 10 expressing mefA after 20 hrs by agar dilution method; assay type: functional; summary of the method: as §1
# Streptococcus pneumoniae [17] = assay: Antimicrobial activity against Streptococcus pneumoniae 7 expressing inducible ermB after 20 hrs by agar dilution method; assay type: functional; summary of the method: as §1
# Streptococcus pneumoniae [18] = assay: Antimicrobial activity against Streptococcus pneumoniae 8 expressing inducible ermB after 20 hrs by agar dilution method; assay type: functional; summary of the method: as §1
# Haemophilus influenzae [19] = assay: Antimicrobial activity against drug-susceptible Haemophilus influenzae 3 after 20 hrs by agar dilution method; assay type: functional; summary of the method: as §1
# Staphylococcus aureus [20] = assay: Antimicrobial activity against Staphylococcus aureus 6 expressing inducible ermB after 20 hrs by agar dilution method; assay type: functional; summary of the method: as §2
# Streptococcus pneumoniae [21] = assay: Antimicrobial activity against Streptococcus pneumoniae 6 constitutively expressing ermB after 20 hrs by agar dilution method; assay type: functional; settings: Streptococcus pneumoniae, 20 h; read-out: MIC; summary of the method: as §1
# Streptococcus pneumoniae [22] = assay: Antimicrobial activity against Streptococcus pneumoniae 5 constitutively expressing ermB/mefA after 20 hrs by agar dilution method; assay type: functional; settings: Streptococcus pneumoniae, 20 h; read-out: MIC; summary of the method: as §1
# Streptococcus pneumoniae [23] = assay: Antimicrobial activity against drug-susceptible Streptococcus pneumoniae 3 after 20 hrs by agar dilution method; assay type: functional; settings: Streptococcus pneumoniae, 20 h; read-out: MIC; summary of the method: as §1
# Streptococcus pyogenes [24] = assay: Antimicrobial activity against Streptococcus pyogenes 2 constitutively expressing ermB after 20 hrs by agar dilution method; assay type: functional; summary of the method: as §1
# Streptococcus pneumoniae [25] = assay: Antimicrobial activity against Streptococcus pneumoniae 4 constitutively expressing ermB after 20 hrs by agar dilution method; assay type: functional; settings: Streptococcus pneumoniae, 20 h; read-out: MIC; summary of the method: as §1
# Staphylococcus aureus [26] = assay: Antimicrobial activity against Staphylococcus aureus 4 constitutively expressing ermA after 20 hrs by agar dilution method; assay type: functional; summary of the method: as §2
# [27] = Haemophilus influenzae, 20 h, read-out: MIC
# [28] = Streptococcus pneumoniae, 20 h, read-out: MIC
# [29] = Staphylococcus aureus, 20 h, read-out: MIC
# [30] = Streptococcus pyogenes, 20 h, read-out: MIC
# [31] = Staphylococcus aureus, 209P, 20 h, read-out: MIC
# [32] = Moraxella catarrhalis, 20 h, read-out: MIC
smiles,measurement,setting,value
CCOC(=O)[C@H]1[C@H](C)O[C@@H](O[C@H]2[C@H](N(C)C)[C@@H](O)[C@H](O[C@H]3[C@@H](CC=O)C[C@@H](C)[C@@H](O)CN(C)CCC(C/C=C/c4ccnc5ccccc45)NC(=O)C[C@@H](OC(=O)CC)[C@@H]3OC)O[C@@H]2C)C[C@@]1(C)O (stereo in doubt),MIC,Streptococcus pneumoniae [1],0.25 µg/mL
same,MIC,Haemophilus influenzae [2],4 µg/mL
same,MIC,Haemophilus influenzae [3],16 µg/mL
same,MIC,Staphylococcus aureus [4],8 µg/mL
same,MIC,Streptococcus pyogenes [5],0.5 µg/mL
same,MIC,Streptococcus pneumoniae [6],0.25 µg/mL
same,MIC,Staphylococcus aureus [7],4 µg/mL
same,MIC,Haemophilus influenzae [8],64 µg/mL
same,MIC,Staphylococcus aureus [9],4 µg/mL
same,MIC,Staphylococcus aureus [10],2 µg/mL
same,MIC,Streptococcus pyogenes [11],2 µg/mL
same,MIC,Streptococcus pneumoniae [12],0.5 µg/mL
same,MIC,Moraxella catarrhalis [13],4 µg/mL
same,MIC,Moraxella catarrhalis [14],8 µg/mL
same,MIC,Staphylococcus aureus [15],2 µg/mL
CCOC(=O)[C@H]1[C@H](C)O[C@@H](O[C@H]2[C@H](N(C)C)[C@@H](O)[C@H](O[C@H]3[C@@H](CC=O)C[C@@H](C)[C@@H](O)CN(C)CC(/C=C/Cc4ccnc5ccccc45)CCOC(=O)C[C@@H](OC(=O)CC)[C@@H]3OC)O[C@@H]2C)C[C@@]1(C)O (stereo in doubt; form 2),MIC,Streptococcus pneumoniae [1],0.03 µg/mL
same,MIC,Haemophilus influenzae [2]; [27],4 µg/mL
same,MIC,Haemophilus influenzae [3],16 µg/mL
same,MIC,Staphylococcus aureus [4],1 µg/mL
same,MIC,Streptococcus pyogenes [5],0.13 µg/mL
same,MIC,Streptococcus pneumoniae [6],0.06 µg/mL
same,MIC,Staphylococcus aureus [7],0.5 µg/mL
same,MIC,Haemophilus influenzae [8],32 µg/mL
same,MIC,Streptococcus pneumoniae [16],0.06 µg/mL
same,MIC,Staphylococcus aureus [9],0.25 µg/mL
same,MIC,Staphylococcus aureus [10],0.25 µg/mL
same,MIC,Streptococcus pneumoniae [17],128 µg/mL
same,MIC,Streptococcus pyogenes [11],0.25 µg/mL
same,MIC,Streptococcus pneumoniae [12],0.06 µg/mL
same,MIC,Moraxella catarrhalis [13],2 µg/mL
same,MIC,Streptococcus pneumoniae [18],128 µg/mL
same,MIC,Moraxella catarrhalis [14],2 µg/mL
same,MIC,Haemophilus influenzae [19],16 µg/mL
same,MIC,Staphylococcus aureus [15],0.25 µg/mL
CCOC(=O)[C@H]1[C@H](C)O[C@@H](O[C@H]2[C@H](N(C)C)[C@@H](O)[C@H](O[C@H]3[C@@H](CC=O)C[C@@H](C)[C@@H](O)CN(C)CCC[C@H](C/C=C/c4ccccc4)OC(=O)C[C@@H](OC(=O)CC)[C@@H]3OC)O[C@@H]2C)C[C@@]1(C)O,MIC,Staphylococcus aureus [20],0.5 µg/mL
same,MIC,Streptococcus pneumoniae [1]; [28],0.03 µg/mL
same,MIC,Streptococcus pneumoniae [21],> 128 µg/mL
same,MIC,Haemophilus influenzae [2]; [27],8 µg/mL
same,MIC,Haemophilus influenzae [3]; [27],8 µg/mL
same,MIC,Streptococcus pneumoniae [22],> 128 µg/mL
same,MIC,Staphylococcus aureus [4]; [29],1 µg/mL
same,MIC,Streptococcus pneumoniae [23],0.06 µg/mL
same,MIC,Streptococcus pyogenes [5]; [30],0.13 µg/mL
same,MIC,Streptococcus pneumoniae [6]; [28],0.06 µg/mL
same,MIC,Streptococcus pyogenes [24],> 128 µg/mL
same,MIC,Haemophilus influenzae [8]; [27],64 µg/mL
same,MIC,Streptococcus pneumoniae [25],128 µg/mL
same,MIC,Staphylococcus aureus [26],> 128 µg/mL
same,MIC,Streptococcus pneumoniae [16]; [28],0.06 µg/mL
same,MIC,Staphylococcus aureus [9]; [31],0.5 µg/mL
same,MIC,Staphylococcus aureus [10]; [29],0.25 µg/mL
same,MIC,Streptococcus pneumoniae [17]; [28],2 µg/mL
same,MIC,Streptococcus pyogenes [11]; [30],0.5 µg/mL
same,MIC,Streptococcus pneumoniae [12]; [28],0.06 µg/mL
same,MIC,Moraxella catarrhalis [13]; [32],1 µg/mL
same,MIC,Streptococcus pneumoniae [18]; [28],4 µg/mL
same,MIC,Moraxella catarrhalis [14]; [32],1 µg/mL
same,MIC,Haemophilus influenzae [19]; [27],16 µg/mL
same,MIC,Staphylococcus aureus [15]; [29],0.25 µg/mL
CCOC(=O)[C@H]1[C@H](C)O[C@@H](O[C@H]2[C@H](N(C)C)[C@@H](O)[C@H](O[C@H]3[C@@H](CC=O)C[C@@H](C)[C@@H](O)CN(C)CCC[C@@H](CCCc4ccnc5ccccc45)OC(=O)C[C@@H](OC(=O)CC)[C@@H]3OC)O[C@@H]2C)C[C@@]1(C)O,MIC,Staphylococcus aureus [20],0.5 µg/mL
same,MIC,Streptococcus pneumoniae [1]; [28],0.03 µg/mL
same,MIC,Streptococcus pneumoniae [21],> 128 µg/mL
same,MIC,Haemophilus influenzae [2]; [27],4 µg/mL
same,MIC,Haemophilus influenzae [3]; [27],8 µg/mL
same,MIC,Streptococcus pneumoniae [22],> 128 µg/mL
same,MIC,Staphylococcus aureus [4]; [29],0.5 µg/mL
same,MIC,Streptococcus pneumoniae [23],0.06 µg/mL
same,MIC,Streptococcus pyogenes [5]; [30],0.13 µg/mL
same,MIC,Streptococcus pneumoniae [6]; [28],0.06 µg/mL
same,MIC,Streptococcus pyogenes [24],> 128 µg/mL
same,MIC,Haemophilus influenzae [8]; [27],64 µg/mL
same,MIC,Streptococcus pneumoniae [25],> 128 µg/mL
same,MIC,Staphylococcus aureus [26],> 128 µg/mL
same,MIC,Streptococcus pneumoniae [16]; [28],0.06 µg/mL
same,MIC,Staphylococcus aureus [9]; [31],0.25 µg/mL
same,MIC,Staphylococcus aureus [10]; [29],0.25 µg/mL
same,MIC,Streptococcus pneumoniae [17]; [28],32 µg/mL
same,MIC,Streptococcus pyogenes [11]; [30],0.5 µg/mL
same,MIC,Streptococcus pneumoniae [12]; [28],0.06 µg/mL
same,MIC,Moraxella catarrhalis [13]; [32],2 µg/mL
same,MIC,Streptococcus pneumoniae [18]; [28],32 µg/mL
same,MIC,Moraxella catarrhalis [14]; [32],2 µg/mL
same,MIC,Haemophilus influenzae [19]; [27],8 µg/mL
same,MIC,Staphylococcus aureus [15]; [29],0.25 µg/mL

# From ChEMBL document CHEMBL1151705, “Novel azalides derived from 16-membered macrolides. Part II: Isolation of the linear 9-formylcarboxylic acid and its sequential macrocyclization with an amino alcohol or an azidoamine” (2008)
